Experimental findings from publication PMC12040810 (AMB Express, 2025) are described below.

In series [1] the test system is L. major promastigotes. Kind of series: In vitro anti-promastigote activity, viability by eosin 0.1% vital stain. The settings on record: Leishmania major, 48 h. The class given is cell-based. The method in brief:
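L. major promastigotes (strain MRHO/IR/75/ER) were kept in RPMI 1640 (pH 7.4) with 20% FBS, 25 mM HEPES and penicillin/streptomycin at 24 °C, passaged every 3 days. Log-phase cells (100 µl at 1 × 10^6/ml) received 100 µl of test compound solution; PBS was the negative control. Plates were held at 26 °C.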

Series [2] concerns L. major. Briefly: In vivo anti-leishmanial effects, lesion size after topical ointment treatment. Also on record: species or system BALB/c mice. The conditions noted are these: group receiving amphotericin B. The method in brief:
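Female BALB/c mice (about 20 g, 6–7 weeks), 5 per group, were injected subcutaneously at the tail base with 1.5 × 10^6 stationary-phase L. major promastigotes. Nodules and ulcers formed by day 21, and lesion amastigotes were confirmed by microscopy at 1000×. Topical ointments were given over 28 days, with vehicle ointment or PBS as controls. Lesion diameter was measured weekly with a dial micrometer before and after treatment.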

Series [3] can be described thus: Biochemical analysis of serum AST and ALT. Type of series: in vivo, BALB/c mice. The conditions noted are these: for level of AST: serum, after treatment, P = 0.072. The method in brief:
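Female BALB/c mice (about 20 g, 6–7 weeks), 5 per group, were infected subcutaneously at the tail base with L. major promastigotes and then given topical ointment treatments. After 28 days, serum was drawn and AST and ALT were measured with a commercial kit. The manufacturer's normal ranges were ALT 75–90 IU/l and AST 125–155 IU/l.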

Series [4] has as its system human blood suspension. Kind of series: Hemolytic assay, spectrophotometric, free hemoglobin at 540 nm. Type of series: cell-based.
The subject of series [5] is L929 cell line. Briefly: Cell toxicity assay. Type of series: cell-based.
Where [6] appears, read: 12 h, composition as in the label, concentration of controls not given.
The mark [7] stands for this setting: 24 h, composition as in the label, concentration of controls not given.
Setting [8] is: 48 h, composition as in the label, concentration of controls not given.
Where [9] appears, read: 6 h, composition as in the label, concentration of controls not given.

Converted amounts (≈) assume the structure as drawn. “And” between values parts separate entries of the source, which are not always exact repeats. Equal values may be shown once.

One may read the IC50 as the concentration needed to halve the response being measured. Read a high IC50 as weaker potency. For the compound `C[C@@H]1[C@H](O)[C@@H](C)/C=C/C=C/C=C/C=C/C=C/C=C/C=C/[C@H](O[C@@H]2O[C@H](C)[C@@H](O)[C@H](N)[C@@H]2O)C[C@@H]2O[C@](O)(C[C@@H](O)C[C@@H](O)[C@H](O)CC[C@@H](O)C[C@@H](O)CC(=O)O[C@H]1C)C[C@H](O)[C@H]2C(=O)O` [Amphotericin B], inhibition in series [1] was half-maximal at 256 µg/mL (≈ 277 µM) (IC50). Besides, the “wound size after 28 days” value in series [2] (after 28 days of treatment) is reported as 1.59 mm. For the same compound, the “wound size before treatment” value in series [2] (before treatment) stood at 15.71 mm. Moreover, the “toxicity judged by AST and ALT” value in series [3] (blood samples after 28 days, in words) is recorded as “highest drug toxicity”. For the same compound, the “level of AST” value in series [3] was “higher compared to the other treatment groups”. Further, the “Hemolytic activity (%) ± SD” value in series [4] (12 h, amphotericin B 500 µg/ml) is 13.9% and 13.9 ± 0.4%; in series [4] (24 h, amphotericin B 500 µg/ml) it was 17.9% and 17.9 ± 0.9%; in series [4] (48 h, amphotericin B 500 µg/ml), 18.4% and 18.4 ± 0.9%. The “Cytotoxic activity (%) ± SD” value in series [5] (6 h, amphotericin B 500 µg/ml) was 0.43 ± 0.03%; in series [5] (12 h, amphotericin B 500 µg/ml), 0.41 ± 0.07%; in series [5] (24 h, amphotericin B 500 µg/ml), 0.41 ± 0.04%. Also, in series [5] (in words, chitosan at 10, 50, and 100 mg/ml), the “toxicity in the MTT assay” value was “significantly lower than those of cisplatin”.
Turning to `CNC[C@H](O)[C@@H](O)[C@H](O)[C@H](O)CO.[O]=[Sb](=[O])[OH]` [Glucantime], in series [3], the “level of AST” value was “higher compared to the other treatment groups”. The “Hemolytic activity (%) ± SD” value amounted to 15.6 ± 0.5% in series [4] (setting [6]), 18.6 ± 0.6% in series [4] (setting [7]) and 20.3 ± 0.8% in series [4] (setting [8]). The “Cytotoxic activity (%) ± SD” value in series [5] (setting [9]) stood at 0.43 ± 0.002%; in series [5] (setting [6]) it was 0.38 ± 0.01%; in series [5] (setting [7]), 0.35 ± 0.02%.
Consider Triton X100, for which the entries for the “Hemolytic activity (%) ± SD” value in series [4] (setting [6]), in series [4] (setting [7]) and in series [4] (setting [8]) were 90.1 ± 4.5%, 99.4 ± 0.5% and 100 ± 0.0%, respectively. Also, the “Cytotoxic activity (%) ± SD” value is reported as 0.14±-0.002% in series [5] (setting [9]), 0.11 ± 0.02% in series [5] (setting [6]) and 0.11 ± 0.006% in series [5] (setting [7]).
